Data reported in paper PMC10935467 (Acta Pharmaceutica Sinica. B, 2023).
Where a SMILES comes first, the peptide text is derived from it. Where no end group is shown, it is not given here. [ ]: non-standard residue; d: D form.

Experiments:
[1] = molecular target: T1, Human LAG-3-His protein (Homo sapiens, UniProt P18627); assay: MST binding affinity to hLAG-3
T1 sequence (P18627 23-525): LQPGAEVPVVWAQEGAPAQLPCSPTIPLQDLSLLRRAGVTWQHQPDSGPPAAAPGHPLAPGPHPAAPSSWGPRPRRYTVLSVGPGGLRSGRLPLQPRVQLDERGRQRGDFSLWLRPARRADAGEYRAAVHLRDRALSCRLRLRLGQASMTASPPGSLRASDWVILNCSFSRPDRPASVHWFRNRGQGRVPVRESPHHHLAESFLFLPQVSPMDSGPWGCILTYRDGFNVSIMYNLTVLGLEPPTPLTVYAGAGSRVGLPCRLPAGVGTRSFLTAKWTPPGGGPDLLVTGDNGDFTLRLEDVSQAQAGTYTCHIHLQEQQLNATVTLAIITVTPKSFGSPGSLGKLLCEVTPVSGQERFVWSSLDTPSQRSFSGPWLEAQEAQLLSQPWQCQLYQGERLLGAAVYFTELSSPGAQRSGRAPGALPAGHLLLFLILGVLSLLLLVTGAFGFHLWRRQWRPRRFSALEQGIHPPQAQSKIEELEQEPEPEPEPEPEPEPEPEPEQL
Procedure, shortened: (§1)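 His-tagged LAG-3 (human or mouse) is labeled with RED-tris-NTA 2nd-generation dye. Test peptide is serially diluted in PBST (0.05% Tween-20) and mixed with an equal volume of labeled protein at room temperature for 5 min. Samples are loaded into capillaries for microscale thermophoresis, and KD is fitted from the dose–response curves.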

[2] = molecular target: T2, mouse LAG-3-His protein (Mus musculus, UniProt Q61790); assay: MST binding affinity to mLAG-3
T2 sequence (Q61790 24-521): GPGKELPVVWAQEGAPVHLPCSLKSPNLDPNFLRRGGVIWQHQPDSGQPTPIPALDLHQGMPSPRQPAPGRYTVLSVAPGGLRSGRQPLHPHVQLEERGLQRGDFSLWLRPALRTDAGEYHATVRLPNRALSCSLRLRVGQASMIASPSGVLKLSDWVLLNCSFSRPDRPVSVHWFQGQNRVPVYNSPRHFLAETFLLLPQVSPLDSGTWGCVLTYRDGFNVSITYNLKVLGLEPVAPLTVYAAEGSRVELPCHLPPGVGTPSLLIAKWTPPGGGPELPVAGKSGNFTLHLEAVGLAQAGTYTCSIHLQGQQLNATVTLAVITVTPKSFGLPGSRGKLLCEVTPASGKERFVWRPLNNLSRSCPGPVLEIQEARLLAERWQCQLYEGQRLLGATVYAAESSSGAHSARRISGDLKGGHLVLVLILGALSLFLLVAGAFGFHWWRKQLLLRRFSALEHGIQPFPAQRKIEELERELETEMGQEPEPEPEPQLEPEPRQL
Procedure, shortened: as §1

[3] = molecular target: T3, mouse LAG-3/FGL1 (Mus musculus, UniProt Q61790); assay: Blocking assay of mLAG-3/mFGL1 interaction on CHO-K1-mLAG-3 cells; format: binding
T3 sequence (Q61790 24-521): T2 sequence (Q61790 24-521)
Procedure, shortened: (§2)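 Cells stably expressing human (CHO-K1-hLAG-3) or mouse (CHO-K1-mLAG-3) LAG-3 are pre-incubated with test peptide at graded concentrations for 30 min at 4 °C. Recombinant FGL1-Fc of the matching species is then added for 30 min at 4 °C, followed by PE anti-human IgG1 (anti-Fc). MFI is read by flow cytometry. Blocking % = (MFI no-peptide control − MFI peptide)/MFI no-peptide control × 100. Cells given only anti-Fc-PE serve as background. IC50 is taken from dose–response curves.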

[4] = molecular target: T4, human LAG-3/FGL1 (Homo sapiens, UniProt P18627); assay: Blocking assay of hLAG-3/hFGL1 interaction on CHO-K1-hLAG-3 cells; format: binding; settings: 100 μmol/L, n = 3, compared with LFP-D1
T4 sequence (P18627 23-525): T1 sequence (P18627 23-525)
Procedure, shortened: as §2

[5] = molecular target: hPD-1/hPD-L1 (Homo sapiens, UniProt Q9NZQ7); assay: Blocking assay of hPD-1/hPD-L1 interaction; format: binding; settings: 100 μmol/L, n = 3, compared with OPBP-1(8–12)
[6] = In vivo toxicity analysis in MC38 tumor-bearing mice; design: species or system mouse
[7] = test system: H22 tumors in BALB/c mice; assay: H22 tumor model; format: in vivo, mouse; settings: daily for 14 days, LFP-D1 3 mg/kg, LFOP 5.8 mg/kg, n = 5
Procedure, shortened: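 H22 cells (2 × 10^6) are injected subcutaneously into the right flank of six-week-old female BALB/c mice. Dosing is daily once tumors reach about 50 mm3: 3 mg/kg, 2.5 mg/kg, both combined, or 5.8 mg/kg of the fused peptide (equimolar to 3 mg/kg). Tumor volume (½ × length × width × height) and body weight are recorded every two days over 14 days of treatment.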

[8] = test system: MC38 tumors in C57BL/6 mice; assay: MC38 tumor model, LFOP alone or combined with radiotherapy; format: in vivo, mouse
Procedure, shortened: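 In MC38 tumor-bearing C57BL/6 mice, tumors of about 100 mm3 receive local 20 Gy irradiation. Test peptide at 5.8 mg/kg is given starting the same day, with or without irradiation; saline and RT-alone groups are included. Tumor volume (½ × length × width × height) and body weight are recorded every two days for 14 days, and tumors are weighed at the end. n = 5.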

[9] = LFP-D1 treatment vs normal saline, n = 5

Chain of hPD-1/hPD-L1 (Q9NZQ7 19-239 limits assumed): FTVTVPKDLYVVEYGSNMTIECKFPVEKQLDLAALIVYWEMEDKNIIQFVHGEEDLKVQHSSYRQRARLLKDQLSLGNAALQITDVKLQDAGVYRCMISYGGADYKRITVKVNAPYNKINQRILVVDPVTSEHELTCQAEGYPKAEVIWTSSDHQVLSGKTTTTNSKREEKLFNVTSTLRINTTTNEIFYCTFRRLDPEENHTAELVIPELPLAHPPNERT

Row | Compound | Kd [1] | Kd [2] | IC50 [3] | Blocking efficacy on hLAG-3/hFGL1 interaction [4] | Blocking efficacy on hPD-1/hPD-L1 interaction [5] | Histopathology of major organs (H&E staining) ([6]; heart, liver, spleen, lung, kidney after treatment with LFOP, RT or both) | Body weight of the mice among groups at ultimate time ([6]; normal saline, RT 20 Gy, LFOP 5.8 mg/kg, LFOP + RT, 14 days, n = 5) | ALT and AST levels in serum ([6]; normal saline, RT 20 Gy, LFOP 5.8 mg/kg, LFOP + RT, n = 5) | Tumor growth in H22 tumor model [7] | Tumor progression of MC38 tumors ([8]; LFOP 5.8 mg/kg alone, 14 days, n = 5) | Tumor growth of MC38 tumors ([8]; LFOP 5.8 mg/kg combined with RT (local 20 Gy), 14 days, n = 5) | Tregs after treatment ([8]; treatment with LFOP, data not shown) | Liver index ([6]; LFP-D1 treatment vs normal saline, liver weight (mg) to body weight (g), n = 5) | ALT level in mice serum [6, 9] | AST level in mice serum [6, 9]
1 | MHRPPST [LFP-6] | 16.1 ± 5.5 µM | 14.6 ± 3.3 µM | 47.2 ± 2.2 µM | – | – | – | – | – | – | – | – | – | – | – | –
2 | CSCC[C@@H](N)C(=O)N[C@@H](Cc1c[nH]cn1)C(=O)N[C@@H](CCCNC(=N)N)C(=O)N1CCC[C@H]1C(=O)N1CCC[C@H]1C(=O)N[C@@H](CO)C(=O)N[C@@H](C(=O)NCC(=O)N[C@@H](CO)C(=O)N[C@H](CCCNC(=N)N)C(=O)N[C@@H](C(=O)N[C@H](Cc1ccc(O)cc1)C(=O)N[C@H](CO)C(=O)N[C@H](Cc1ccccc1)C(=O)O)C(C)C)[C@H](C)O [LFOP] (H-[dM]HRPPS[dT]GS[dR][dV][dY][dS][dF]-OH; N-terminus and C-terminus assumed) | – | – | – | in line with its parental peptide | in line with its parental peptide | no abnormalities | no significant differences | indiscriminate | significantly inhibited the tumor growth | slowed tumor progression | effectively controlled tumor growth even partial regression | decreased | – | – | –
3 | CSCC[C@@H](N)C(=O)N[C@@H](Cc1c[nH]cn1)C(=O)N[C@@H](CCCNC(=N)N)C(=O)N1CCC[C@H]1C(=O)N1CCC[C@H]1C(=O)N[C@@H](CO)C(=O)N[C@@H](C(=O)O)[C@H](C)O [LFP-D1] (H-[dM]HRPPS[dT]-OH) | 15.7 ± 6.7 µM | 10.9 ± 3.3 µM | 17.5 ± 2.2 µM | – | – | – | – | – | – | – | – | – | no significant difference | no significant difference | no significant difference
